In article PMC5384874 (Medicinal chemistry (Shariqah (United Arab Emirates)), 2017):

Tests used:
Assay type in all cases: cell-based, human
[1] = tested on: A549; assay: Cytotoxicity assay, CCK-8 method, A549; conditions: read-out: IC50, cytotoxicity against A549; A549, CCK-8, 24 h incubation
In short: (§1)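 Cells grown in RPMI with 10% fetal bovine serum, penicillin (100 U/mL) and streptomycin (50 μg/mL), seeded in 96-well plates at […]. Test compound added at increasing concentrations; untreated cells as control. Incubated 24 h at 37 °C, 5% CO2, humidified. CCK-8 added, 2 h at 37 °C, read with europium detection protocol. IC50 versus DMSO-treated wells by logit method, at least three independent tests.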

[2] = tested on: MCF-7; assay: Cytotoxicity assay, CCK-8 method, MCF-7; conditions: read-out: IC50, cytotoxicity against MCF-7; MCF-7, CCK-8, 24 h incubation
In short: as §1

[3] = tested on: HeLa; assay: Cytotoxicity assay, CCK-8 method, HeLa; conditions: read-out: IC50, cytotoxicity against HeLa, CCK-8, 24 h incubation
In short: as §1

phylactones F/G [5/6]
IC50 [1]: 7.8 µM
IC50 [2]: 5.2 µM
IC50 [3]: 9.6 µM
